Measurements taken from ChEMBL document CHEMBL3526029, “Disposition and metabolism of GSK2251052 in humans: a novel boron-containing antibiotic” (Drug Metab Dispos, 2013).

Key:
Blood [1] = assay: AUC (0 to infinity) in healthy human whole blood assessed as radioactivity at 1500 mg, iv infusion for 1 hr as single dose; format: ADME, organism-based; design: dose 1500 mg, route intravenous, time infinity; conditions: in vivo
Procedure, shortened: (§1)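 Six fasted healthy men received 1500 mg [14C]GSK2251052 as a 1-h i.v. infusion. Blood and plasma were sampled from predose to 336 h after infusion start. Radioactivity was counted by LSC; plasma below 870 ng eq/ml was reanalysed by accelerator MS, with predose background subtracted. Noncompartmental analysis used actual sampling times, linear-up/log-down trapezoids and CL = dose/AUC(0-∞).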

Blood [2] = assay: Half life in healthy human whole blood assessed as radioactivity at 1500 mg, iv infusion for 1 hr as single dose; format: ADME, organism-based; conditions: in vivo
Procedure, shortened: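 Healthy men got a single 1500 mg [14C] dose by 1 h i.v. infusion. K2EDTA blood was sampled up to 336 h. Radioactivity in blood and plasma was measured by LSC, with AMS for plasma below LLQ. Parent and M3 were measured by LC/MS/MS (5–10,000 ng/ml range). Noncompartmental analysis used actual times, with t1/2 = ln2/λz and Tmax observed directly, timed from infusion start.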

[3] = Drug recovery in healthy human urine at 1500 mg, iv infusion for 1 hr as single dose after 24 hrs; format: ADME, organism-based; conditions: read-out: Drug recovery
[4] = Drug recovery in healthy human urine at 1500 mg, iv infusion for 1 hr as single dose after 48 hrs; format: ADME, organism-based; conditions: read-out: Drug recovery
[5] = Drug metabolism in cynomolgus monkey liver S9 fraction assessed as (S)-3-(3-(aminomethyl)-1-hydroxy-1,3-dihydrobenzo[c][1,2]oxaborol-7-yloxy)propanoicacid formation at 50 to 500 uM after 3 hrs by liquid scintillation counting in presence of NADPH regeneration system; format: ADME, subcellular, Macaca fascicularis; conditions: s9, 3 h
[6] = Drug recovery in healthy human feces at 1500 mg, iv infusion for 1 hr as single dose after 240 hrs; format: ADME, organism-based; conditions: faeces, read-out: Drug recovery
[7] = Drug recovery in healthy human feces at 1500 mg, iv infusion for 1 hr as single dose after 264 hrs; format: ADME, organism-based; conditions: faeces, read-out: Drug recovery
Plasma [8] = assay: Clearance in healthy human plasma assessed as radioactivity at 1500 mg, iv infusion for 1 hr as single dose; format: ADME, organism-based; conditions: in vivo; procedure, shortened: as §1
Plasma [9] = assay: Volume of distribution at steady state in healthy human plasma assessed as radioactivity at 1500 mg, iv infusion for 1 hr as single dose; format: ADME, organism-based; conditions: in vivo
Procedure, shortened: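 Healthy males got a 1500 mg [14C] dose as a 1-h IV infusion. K2EDTA blood was taken at serial times to 336 h. Radioactivity in blood and plasma was measured by LSC; plasma below 870 ng eq/ml was re-measured by accelerator mass spectrometry. Vss = CL × MRT, with CL = dose/AUC(0-∞), from noncompartmental analysis on actual times.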

[10] = Drug recovery in healthy human feces at 1500 mg, iv infusion for 1 hr as single dose after 288 hrs; format: ADME, organism-based; conditions: faeces, read-out: Drug recovery
[11] = Total drug recovery in healthy human at 1500 mg, iv infusion for 1 hr as single dose after 72 hrs; format: ADME, organism-based; conditions: in vivo, read-out: Drug recovery
Procedure, shortened: (§2)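 Six healthy adult males, fasted ≥10 h, got one 1500 mg [14C]GSK2251052 dose ([…], 0.56 MBq) as a constant-rate 1-h IV infusion in 0.9% NaCl. Urine was collected at 0–6, 6–12 and 12–24 h, then in 24-h blocks to 336 h; feces in 24-h blocks. Urine was counted directly by LSC; feces were homogenized and combusted in duplicate before LSC. Cumulative recovery is given as mean % of dose.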

[12] = Total drug recovery in healthy human at 1500 mg, iv infusion for 1 hr as single dose after 168 hrs; format: ADME, organism-based; conditions: in vivo, read-out: Drug recovery
[13] = Total drug recovery in healthy human at 1500 mg, iv infusion for 1 hr as single dose after 312 hrs; format: ADME, organism-based; conditions: in vivo, read-out: Drug recovery; procedure, shortened: as §2
[14] = Total drug recovery in healthy human at 1500 mg, iv infusion for 1 hr as single dose after 336 hrs; format: ADME, organism-based; conditions: in vivo, read-out: Drug recovery; procedure, shortened: as §2
[15] = Drug recovery in healthy human urine at 1500 mg, iv infusion for 1 hr as single dose after 120 to 336 hrs by HPLC method; format: ADME, organism-based; conditions: in the assay text read “0 to 120 hrs” for “120 to 336 hrs”, read-out: Drug recovery
Procedure, shortened: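 Urine pooled by weight per subject over 0–120 h; 120–336 h pools from all subjects combined into one composite. Centrifuged at ~21,000g, then supernatant profiled by HPLC (Atlantis T3, ammonium acetate pH 4.5/methanol, 30°C) with radiochemical detection plus MS identification. Results are % of dose, corrected for centrifugation recovery measured by triplicate LSC.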

[16] = Drug metabolism in healthy human urine assessed as (S)-3-(3-(acetamidomethyl)-1-hydroxy-1,3-dihydrobenzo[c][1,2]oxaborol-7-yloxy)propanoicacid formation at 1500 mg, iv infusion for 1 hr as single dose by mass spectrometry; format: ADME, organism-based; conditions: in vivo
Procedure, shortened: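 Urine was collected through 336 h after a 1500 mg [14C] i.v. 1-h infusion to six men. Samples were pooled by weight (0–120 h per subject; 120–336 h composite) and centrifuged. Profiling used HPLC (Atlantis T3, ammonium acetate pH 4.5/methanol, 30°C) with fraction radioactivity counting. Identity came from Orbitrap positive-ion accurate mass. Values were given as % dose, corrected for recovery.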

[17] = Drug recovery in healthy human feces assessed as total radioactivity at 1500 mg, iv infusion for 1 hr as single dose after 120 to 336 hrs by HPLC method; format: ADME, organism-based; conditions: in vivo, in the assay text read “0 to 120 hrs” for “120 to 336 hrs”
Procedure, shortened: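 Feces were collected at 24-h intervals through 336 h after a 1500 mg [14C] i.v. 1-h infusion. Samples were homogenised with water and duplicate aliquots combusted for LSC. For profiling, 0–120 h pools were extracted twice with acetonitrile:methanol:water:formic acid, reconstituted, and analysed by radio-HPLC. Values were reported as % dose.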

[18] = Drug metabolism in cynomolgus monkey kidney S9 fraction assessed as (S)-3-(3-(aminomethyl)-1-hydroxy-1,3-dihydrobenzo[c][1,2]oxaborol-7-yloxy)propanoicacid formation at 50 to 500 uM after 3 hrs by liquid scintillation counting in presence of NAD+; format: ADME, Macaca fascicularis; conditions: s9, 3 h
Procedure, shortened: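 [14C]GSK2251052 was incubated in triplicate for 1 or 3 h at 37°C with 4 mg/ml S9 (monkey liver, lung or kidney; human liver), liver cytosol or liver microsomes and 7.5 mM NAD+. Buffer was pyrophosphate at pH 7.4, 8.4 or 8.8. Controls lacked cofactor or enzyme. Reactions were quenched with acetonitrile, counted by LSC, and pooled for radio-HPLC.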

[19] = Drug recovery in healthy human urine at 1500 mg, iv infusion for 1 hr as single dose after 240 hrs; format: ADME, organism-based; conditions: read-out: Drug recovery
[20] = Drug recovery in healthy human urine at 1500 mg, iv infusion for 1 hr as single dose after 288 hrs; format: ADME, organism-based; conditions: read-out: Drug recovery
[21] = Drug recovery in healthy human urine at 1500 mg, iv infusion for 1 hr as single dose after 312 hrs; format: ADME, organism-based; conditions: read-out: Drug recovery
[22] = Drug recovery in healthy human feces at 1500 mg, iv infusion for 1 hr as single dose after 24 hrs; format: ADME, organism-based; conditions: read-out: Drug recovery
[23] = Drug recovery in healthy human feces at 1500 mg, iv infusion for 1 hr as single dose after 72 hrs; format: ADME, organism-based; conditions: read-out: Drug recovery

## Cl.N[14CH2][C@H]1OB(O)c2c(OCCCO)cccc21
Blood [1]
  AUC: 193 µg·h/mL
Blood [2]
  t1/2: 14.3 h
[3]
  dose excreted at 24 h: 51.2%
[4]
  dose excreted at 48 h: 69.2%
[5]
  Drug metabolism: metabolite_not_detected
[6]
  dose excreted at 240 h: 7.6%
[7]
  dose excreted at 264 h: 7.6%
Plasma [8]
  CL: 7.7 L/h
Plasma [9]
  Vdss: 348 L
[10]
  dose excreted at 288 h: 7.6%
[11]
  dose excreted at 72 h: 81.2%
[12]
  dose excreted at 168 h: 94%
[13]
  dose excreted at 312 h: 97.8%
[14]
  dose excreted at 336 h: 98.2%
[15]
  dose excreted: 28.9%
[16]
  Drug recovery: metabolite_detected
[17]
  Drug recovery: 6%
[18]
  Drug metabolism: metabolite_not_detected
[19]
  dose excreted at 240 h: 88.8%
[20]
  dose excreted at 288 h: 89.8%
[21]
  dose excreted at 312 h: 90.2%
[22]
  dose excreted at 24 h: 0.1%
[23]
  dose excreted at 72 h: 4.3%
